Series [1] has as its target T1, Anoctamin-1 (Homo sapiens) (UniProt Q5XXA6).
T1 sequence (whole entry): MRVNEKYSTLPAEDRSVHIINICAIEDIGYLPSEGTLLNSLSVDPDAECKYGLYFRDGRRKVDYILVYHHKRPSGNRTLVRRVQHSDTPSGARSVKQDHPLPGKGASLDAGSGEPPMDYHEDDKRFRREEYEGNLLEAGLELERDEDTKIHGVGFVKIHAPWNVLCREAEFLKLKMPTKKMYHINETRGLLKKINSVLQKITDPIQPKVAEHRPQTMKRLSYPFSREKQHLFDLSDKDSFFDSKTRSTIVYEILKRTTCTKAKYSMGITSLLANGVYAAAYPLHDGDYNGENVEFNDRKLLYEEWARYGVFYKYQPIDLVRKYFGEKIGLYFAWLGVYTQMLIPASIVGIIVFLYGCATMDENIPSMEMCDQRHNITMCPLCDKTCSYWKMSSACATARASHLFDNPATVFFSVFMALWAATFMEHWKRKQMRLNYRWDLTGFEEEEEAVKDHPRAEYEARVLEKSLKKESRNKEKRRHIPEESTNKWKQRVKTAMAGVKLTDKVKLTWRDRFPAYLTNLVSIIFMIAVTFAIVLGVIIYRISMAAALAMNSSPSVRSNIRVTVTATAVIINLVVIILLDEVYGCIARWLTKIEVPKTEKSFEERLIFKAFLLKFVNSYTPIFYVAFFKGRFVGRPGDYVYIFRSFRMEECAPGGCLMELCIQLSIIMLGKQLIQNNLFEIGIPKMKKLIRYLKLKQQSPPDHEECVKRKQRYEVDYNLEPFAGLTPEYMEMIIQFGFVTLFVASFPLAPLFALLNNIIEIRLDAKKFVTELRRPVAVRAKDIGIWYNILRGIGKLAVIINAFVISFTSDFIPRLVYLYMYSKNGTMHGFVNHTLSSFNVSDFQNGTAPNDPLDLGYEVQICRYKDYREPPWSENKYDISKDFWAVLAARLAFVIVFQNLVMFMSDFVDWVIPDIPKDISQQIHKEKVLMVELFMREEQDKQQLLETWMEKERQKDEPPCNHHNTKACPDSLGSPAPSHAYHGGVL
Description: Inhibition of human ANO1 channel expressed in HEK293 cells at 10 uM incubated for 10 mins by FLIPR assay relative to control. The format is cell-based. The essentials:
(§1)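 HEK293 cells expressing human ANO1, 50,000 cells/well, plated overnight. Loaded with FLIPR Red membrane-potential dye in HEPES-buffered saline (pH 7.4) for 40-60 min at room temperature. Compound added for 10 min at room temperature, final DMSO 0.5%.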

Series [2] relates to U138-MG. Description: Antiproliferative activity against human U138 cells overexpressing ANO1 assessed as reduction in cell viability at 100 uM measured after 72 hrs by Celltiter-glo assay. The format is functional. In short, it runs like this:
(§2)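 5.0×10^3 cells/well seeded, overnight, then compounds added as 1:4 serial dilutions in DMSO; viability read after 72 h with CellTiter-Glo luminescence. GI50 from fitted dose-response curves; triplicate wells, SD from three independent experiments. DMEM for U251 and U138, MEM for U87MG, both with 10% FBS and pen/strep, 37 °C, 5% CO2.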
A general note: Cellular ATP, detected with luciferase, serves as a proxy for viable cell number.

Series [3] can be described thus: Antiproliferative activity against mouse primary astrocytes assessed as reduction in cell viability at 100 uM measured after 72 hrs by Celltiter-Glo luminescent assay. In kind it is cell-based, Astrocyte. The essentials:
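Primary astrocytes isolated from adult mouse brain by a previously reported method. 5.0×10^3 cells/well, compound as 1:4 serial DMSO dilutions, CellTiter-Glo viability at 72 h.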

For series [4], the system named is U-87 MG. As to the kind of experiment: Antiproliferative activity against human U87MG cells overexpressing ANO1 assessed as reduction in cell viability measured after 72 hrs by Celltiter-glo assay. In kind it is functional, U-87MG ATCC. The essentials:
as §2

The target in series [5] is T2, Anoctamin-1 (Mus musculus, UniProt Q8BHY3).
T2 sequence (Q8BHY3 whole entry): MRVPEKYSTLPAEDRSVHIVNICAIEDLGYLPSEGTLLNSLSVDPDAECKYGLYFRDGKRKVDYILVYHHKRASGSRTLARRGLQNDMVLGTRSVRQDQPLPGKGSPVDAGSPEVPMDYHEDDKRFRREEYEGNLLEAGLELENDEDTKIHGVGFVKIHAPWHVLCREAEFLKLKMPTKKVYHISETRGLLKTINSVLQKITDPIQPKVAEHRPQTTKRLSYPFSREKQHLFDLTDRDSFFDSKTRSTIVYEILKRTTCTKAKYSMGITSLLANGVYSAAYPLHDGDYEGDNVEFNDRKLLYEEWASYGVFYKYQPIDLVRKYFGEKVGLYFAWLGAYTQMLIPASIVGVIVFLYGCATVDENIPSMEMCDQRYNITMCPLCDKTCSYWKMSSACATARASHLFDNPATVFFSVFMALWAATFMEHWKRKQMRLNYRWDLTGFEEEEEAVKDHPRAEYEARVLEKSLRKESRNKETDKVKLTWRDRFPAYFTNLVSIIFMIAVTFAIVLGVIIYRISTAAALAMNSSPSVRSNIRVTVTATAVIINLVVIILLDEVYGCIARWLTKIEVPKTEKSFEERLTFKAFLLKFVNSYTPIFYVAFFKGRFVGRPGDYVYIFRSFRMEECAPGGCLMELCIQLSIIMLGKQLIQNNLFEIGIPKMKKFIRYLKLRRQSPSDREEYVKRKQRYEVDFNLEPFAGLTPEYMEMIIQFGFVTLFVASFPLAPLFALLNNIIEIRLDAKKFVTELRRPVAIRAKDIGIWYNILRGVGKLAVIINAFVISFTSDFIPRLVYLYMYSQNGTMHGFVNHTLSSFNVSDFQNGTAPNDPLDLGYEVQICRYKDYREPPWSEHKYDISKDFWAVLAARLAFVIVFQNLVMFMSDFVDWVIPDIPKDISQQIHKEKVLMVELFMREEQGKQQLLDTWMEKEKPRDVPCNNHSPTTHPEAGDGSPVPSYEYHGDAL
As to the kind of experiment: Inhibition of GFP-fused mouse ANO1 channel expressed in HEK293A cells assessed as inhibition of ATP-induced channel current amplitude at membrane potential of +80 mV by patch clamp electrophysiology assay. The format is cell-based, HEK293-A. In short, it runs like this:
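Whole-cell recording at room temperature in HEK293A cells transfected with GFP-mANO1, GFP-mANO2 or GFP-mTTYH1. 1 s ramps from +80 to -80 mV, holding potential -10 mV. For ANO1/ANO2: pipette CsCl 146 mM with Ca-EGTA-NMDG, pH 7.3; bath NaCl-based, pH 7.3. For TTYH1: Tris-aspartate pipette (pH 7.2) and Tris-HCl bath (pH 7.4), with […] and BaCl2 added to block K+ channels, and hypotonic (220 mOsm/kg) bath. Washout recordings assessed reversibility.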
On the technique in general: In patch-clamp work, channel activity is measured electrically.

For series [6], the target named is T3, Anoctamin-1 (Homo sapiens, UniProt Q5XXA6).
T3 sequence (Q5XXA6 whole entry): T1 sequence (whole entry)
Description: Inhibition of human ANO1 channel expressed in HEK293 cells incubated for 10 mins by FLIPR assay. The format is cell-based. The essentials:
as §1

Series [7] concerns U-251. As to the kind of experiment: Antiproliferative activity against human U251 cells overexpressing ANO1 assessed as reduction in cell viability measured after 72 hrs by Celltiter-glo assay. The format is functional. The essentials:
as §2

In series [8] the test system is U-251. Description: Inhibition of cell invasion in human U251 cells at 10 uM incubated for 48 hrs by Boyden chamber method. The format is functional. The essentials:
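Boyden chamber invasion: U251 cells serum-starved 24 h, then 2.5×10^5 cells seeded in 8-μm ECMatrix-coated transwells. Treated with compound at 1 or 10 μM for 48 h at 37 °C. Invasion ratio from relative fluorescence.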

Series [9] relates to U-251. Description: Inhibition of anchorage-independent colony formation in human U251 cells at 100 uM incubated for 14 days by crystal violet staining based soft agar colony formation assay. The format is functional. Conditions: time 14.0 day. In short, it runs like this:
(§3)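 Soft agar assay: 2.0×10^3 U251 cells in complete medium with 0.3% agar over a 0.6% bottom agar layer. Treated with compounds at 1-100 μM for 14 days, 37 °C, 5% CO2. Colonies stained with crystal violet for 24 h, whole wells photographed and colonies counted against DMSO control; n = 3.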

The test system of series [10] is U-251. Description: Inhibition of anchorage-independent colony formation in human U251 cells at 10 uM incubated for 14 days by crystal violet staining based soft agar colony formation assay. In kind it is functional, cell-based. Conditions: time 14.0 day. In short, it runs like this:
as §3

Series [11] has as its system U-251. Description: Inhibition of colony formation in human U251 cells at 10 uM incubated for 14 days by crystal violet dye based assay. The format is functional. Conditions: time 14.0 day. In short, it runs like this:
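Colonies stained 24 h with crystal violet in methanol/formaldehyde/PBS, washed, extracted with 10% acetic acid and read at A570 nm. Compared against DMSO control.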

Series [12] has as its system U-251. As to the kind of experiment: Inhibition of cell migration in human U251 cells at 10 uM incubated for 18 hrs by wound healing assay. The format is functional. In short, it runs like this: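 U251 monolayer, 2.0×10^5 cells/well, plated overnight, then scratched and washed with PBS. Wound area imaged before and after incubation; migration ratio taken from migrated area. One-way ANOVA.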

The subject of series [13] is U138-MG. As to the kind of experiment: Antiproliferative activity against human U138 cells overexpressing ANO1 assessed as reduction in cell viability measured after 72 hrs by Celltiter-glo assay. In kind it is functional. The essentials: as §2
In series [14] the test system is U-87 MG. As to the kind of experiment: Antiproliferative activity against human U87MG cells overexpressing ANO1 assessed as reduction in cell viability at 100 uM measured after 72 hrs by Celltiter-glo assay. The format is functional, U-87MG ATCC. The essentials:
as §2

pIC50: −log10 of the molar value. Calls of active or inactive are those of the source. The calls are words filed in the database; no cut-off is given here.

The term inhibition denotes the change of the read-out against control, counted positive when it falls. What is called GI50 is the concentration at which growth is held to half of that of the control. The term pIC50 denotes the IC50 on a negative log10 scale, so that one unit is a factor of ten.

Turning to `NC(=O)c1c(NC(=S)NC(=O)c2ccco2)sc2c1CCC2`, in series [1], the inhibition was less than 10%.

In turn, `NC(=O)c1c(NC(=S)NC(=O)c2ccco2)sc2c1CCCCC2` returned an inhibition in [1] of 21.8%.

In series [1], `NC(=O)c1ccsc1NC(=O)c1ccccc1` returned an inhibition of less than 10%.

Compound `NC(=O)c1c(NC(=O)c2ccco2)sc2c1CCCCC2` showed an inhibition in series [1] of less than 10%.

As to `CC(C)(C)C1CCc2c(sc(NC(=S)NC(=O)c3ccccc3)c2C(N)=O)C1` (configuration not stated), the inhibition at 100 µM in the series on U138-MG [2] was less than 50%. In addition, the inhibition at 72 h, 100 µM in series [3] was less than 50%. Also, the 50% growth inhibitory concentration (GI50) was found to be 82.4 µM in the series on U-87 MG [4] and 70.2 µM in the series on U-251 [7]. In addition, the pIC50 is 5.25 on Anoctamin-1 [5] and 5.51 on Anoctamin-1 [6]. In series [1], this compound registered an inhibition of 70.3%.

In turn, `NC(=O)c1c(NC(=O)c2ccccc2)sc2c1CCC2` yielded an inhibition in series [1] of less than 10%.

In turn, `COc1ccc(C(=O)NC(=S)Nc2sc3c(c2C(N)=O)CCC3)cc1OC` showed an inhibition in series [1] of less than 10%.

`Cc1ccccc1NC(=O)c1c(NC(=O)C(F)(F)Br)sc2c1CCCCC2`: the inhibition at 10 µM in the series with U-251 [8] was determined as 11.7%; in the series with U-251 [12] it was 16.7%. For the same compound, in series [3], the inhibition at 72 h, 100 µM is less than 50%. For the same compound, the inhibition result with U-251 [9], in the series with U-251 [10] and in the series on U-251 [11] was “inactive” each time. Moreover, the figures for the GI50 with U-87 MG [4], in the series on U-251 [7] and in the series on U138-MG [13] were 48 µM, 45.3 µM and 29.4 µM, respectively. Also, the pIC50 on Anoctamin-1 [5] was 7.30.

Take `CC(C)(C)C1CCc2c(sc(N)c2C(N)=O)C1` (configuration not stated): the inhibition at 100 µM with U138-MG [2] and with U-87 MG [14] was less than 50% in each case. Moreover, the inhibition at 72 h, 100 µM in series [3] was less than 50%. In addition, the pIC50 is 5.60 on Anoctamin-1 [5] and 5.53 against Anoctamin-1 [6]. The inhibition in series [1] came out at 80.1%. For the same compound, in the series on U-251 [7], the GI50 came out at 83.2 µM.

In [1], `NC(=O)c1c(NC(=S)NC(=O)c2ccc(C(F)(F)F)cc2)sc2c1CCC2` gave an inhibition of less than 10%.

In series [1], `NC(=O)c1ccsc1N` gave an inhibition of less than 10%.

`CC(C)(C)C(=O)Nc1sc2c(c1C(N)=O)CCC2` yielded an inhibition in [1] of 12.5%.

With `CC(C)(C)C1CCc2c(sc(NC(=S)NC(=O)c3ccco3)c2C(N)=O)C1` (configuration not stated), in series [1], the inhibition came out at 13.8%.

In turn, `NC(=O)c1c(NC(=S)NC(=O)c2ccc3c(c2)OCO3)sc2c1CCC2` gave an inhibition in series [1] of 16.3%.

`COc1ccccc1/C=N/NC(=O)COc1ccc(Cl)cc1C`: on Anoctamin-1 [5], the pIC50 was 7.52.

In series [1], `NC(=O)c1ccsc1NC(=O)c1ccco1` came in with an inhibition of 39.5%.

The record behind these values is ChEMBL document CHEMBL4706565, “Anti-glioma effects of 2-aminothiophene-3-carboxamide derivatives, ANO1 channel blockers” (Eur J Med Chem, 2020).
